Results taken from ChEMBL document CHEMBL3352345, “Design, synthesis and biological evaluation of novel thieno[3,2-d]pyrimidine derivatives containing diaryl urea moiety as potent antitumor agents” (Eur J Med Chem, 2014).

Key:
[1] = system: HT-29; test: Induction of apoptosis in human HT-29 cells assessed as increase in PARP cleavage at 1 uM pre-treated for 48 hrs by Western blot method relative to beta-actin expression; assay type: functional
In short: (§1)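 HT-29 cells (about 1 × 10⁷) treated 48 h with vehicle or 1 or 5 µM compound; lysates prepared with lysis buffer plus protease inhibitor cocktail and sonicated. Equal total protein run on 10% SDS-PAGE, transferred to PVDF, probed with primary and HRP secondary antibodies. Cleaved PARP to β-actin ratio expressed relative to control.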

[2] = molecular target: T1, Receptor-type tyrosine-protein kinase FLT3 (Homo sapiens, UniProt P36888); test: Inhibition of FLT3 (unknown origin) using poly (Glu, Tyr) 4:1 substrate incubated for 30 mins by HTRF assay
T1 sequence (P36888 whole entry): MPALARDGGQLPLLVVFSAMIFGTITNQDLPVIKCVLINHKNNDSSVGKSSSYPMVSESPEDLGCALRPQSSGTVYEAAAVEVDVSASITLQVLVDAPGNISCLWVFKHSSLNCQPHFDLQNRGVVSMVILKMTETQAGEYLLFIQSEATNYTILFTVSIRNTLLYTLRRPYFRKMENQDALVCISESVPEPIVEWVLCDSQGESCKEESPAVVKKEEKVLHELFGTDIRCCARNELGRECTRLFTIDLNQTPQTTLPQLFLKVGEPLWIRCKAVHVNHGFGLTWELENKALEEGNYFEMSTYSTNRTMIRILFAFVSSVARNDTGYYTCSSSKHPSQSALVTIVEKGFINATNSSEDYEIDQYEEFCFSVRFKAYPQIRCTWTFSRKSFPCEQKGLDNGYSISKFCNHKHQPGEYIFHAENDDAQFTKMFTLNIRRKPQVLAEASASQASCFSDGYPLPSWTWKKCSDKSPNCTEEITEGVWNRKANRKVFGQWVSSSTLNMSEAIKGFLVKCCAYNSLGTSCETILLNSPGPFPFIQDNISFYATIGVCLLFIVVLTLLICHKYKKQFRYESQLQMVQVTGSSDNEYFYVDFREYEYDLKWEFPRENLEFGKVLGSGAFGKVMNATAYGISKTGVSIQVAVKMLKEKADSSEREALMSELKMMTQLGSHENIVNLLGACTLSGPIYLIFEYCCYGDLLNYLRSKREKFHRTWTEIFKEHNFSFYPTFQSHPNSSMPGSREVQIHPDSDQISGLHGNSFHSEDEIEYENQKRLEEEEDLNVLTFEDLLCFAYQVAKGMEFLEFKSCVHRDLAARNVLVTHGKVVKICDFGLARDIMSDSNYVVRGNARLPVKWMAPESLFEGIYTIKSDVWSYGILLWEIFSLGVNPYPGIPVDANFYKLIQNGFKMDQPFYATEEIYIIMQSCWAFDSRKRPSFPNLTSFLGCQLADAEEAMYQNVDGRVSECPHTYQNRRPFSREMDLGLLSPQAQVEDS
In short: (§2)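 Compounds in 1% DMSO, blank DMSO as negative control. Reaction started with purified tyrosine kinase, 30 min at 25 °C, stopped with Streptavidin-XL665 and Tk antibody cryptate; read at […] and 615 nm.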

[3] = system: HT-29; test: Induction of apoptosis in human HT-29 cells assessed as increase in PARP cleavage pre-treated for 48 hrs by Western blot method; assay type: functional, cell-based; in short: as §1
[4] = molecular target: Phosphatidylinositol 4,5-bisphosphate 3-kinase catalytic subunit alpha isoform (Homo sapiens, UniProt P42336); test: Inhibition of PI3Kalpha (unknown origin) using poly (Glu, Tyr) 4:1 substrate incubated for 30 mins by HTRF assay
[5] = Cytotoxicity against human MKN45 cells after 72 hrs by MTT assay; assay type: functional, cell-based; details: MKN-45, 72 h
In short: (§3)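 Cells suspended in MEM medium, plated and incubated 24 h at 37 °C in 5% CO₂, then exposed to compounds at indicated final concentrations for 72 h. IC₅₀ from averages of three determinations, relative to DMSO vehicle control.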

[6] = molecular target: Serine/threonine-protein kinase mTOR (Homo sapiens, UniProt P42345); test: Inhibition of mTOR (unknown origin) using poly (Glu, Tyr) 4:1 substrate incubated for 30 mins by HTRF assay; in short: as §2
[7] = molecular target: Mast/stem cell growth factor receptor Kit (Homo sapiens, UniProt P10721); test: Inhibition of KIT (unknown origin) using poly (Glu, Tyr) 4:1 substrate incubated for 30 mins by HTRF assay; in short: as §2
[8] = molecular target: Platelet-derived growth factor receptor beta (Homo sapiens, UniProt P09619); test: Inhibition of PDGFRbeta (unknown origin) using poly (Glu, Tyr) 4:1 substrate incubated for 30 mins by HTRF assay; in short: as §2
[9] = Cytotoxicity against human H460 cells after 72 hrs by MTT assay; assay type: functional, cell-based; details: NCI-H460, 72 h; in short: as §3
[10] = molecular target: Vascular endothelial growth factor receptor (Homo sapiens, UniProt P17948+P35916+P35968); test: Inhibition of VEGFR (unknown origin) using poly (Glu, Tyr) 4:1 substrate incubated for 30 mins by HTRF assay; assay type: protein assay
[11] = molecular target: Serine/threonine-protein kinase B-raf (Homo sapiens, UniProt P15056); test: Inhibition of B-Raf (unknown origin) using poly (Glu, Tyr) 4:1 substrate incubated for 30 mins by HTRF assay
[12] = molecular target: Vascular endothelial growth factor receptor 2 (Homo sapiens, UniProt P35968); test: Inhibition of KDR (unknown origin) using poly (Glu, Tyr) 4:1 substrate incubated for 30 mins by HTRF assay
[13] = molecular target: RAF proto-oncogene serine/threonine-protein kinase (Homo sapiens, UniProt P04049); test: Inhibition of C-Raf (unknown origin) using poly (Glu, Tyr) 4:1 substrate incubated for 30 mins by HTRF assay; in short: as §2
[14] = molecular target: Epidermal growth factor receptor (Homo sapiens, UniProt P00533); test: Inhibition of EGFR (unknown origin) using poly (Glu, Tyr) 4:1 substrate incubated for 30 mins by HTRF assay
[15] = system: MDA-MB-231; test: Cytotoxicity against human MDA-MB-231 cells after 72 hrs by MTT assay; assay type: functional, cell-based; details: MDA-MB-231, 72 h; in short: as §3
[16] = system: HT-29; test: Induction of apoptosis in human HT-29 cells assessed as increase in PARP cleavage at 5 uM pre-treated for 48 hrs by Western blot method relative to beta-actin expression; assay type: functional; in short: as §1
[17] = system: HT-29; test: Cytotoxicity against human HT-29 cells after 72 hrs by MTT assay; assay type: functional, cell-based; details: HT-29, 72 h; in short: as §3

Chain of Epidermal growth factor receptor (P00533 whole entry): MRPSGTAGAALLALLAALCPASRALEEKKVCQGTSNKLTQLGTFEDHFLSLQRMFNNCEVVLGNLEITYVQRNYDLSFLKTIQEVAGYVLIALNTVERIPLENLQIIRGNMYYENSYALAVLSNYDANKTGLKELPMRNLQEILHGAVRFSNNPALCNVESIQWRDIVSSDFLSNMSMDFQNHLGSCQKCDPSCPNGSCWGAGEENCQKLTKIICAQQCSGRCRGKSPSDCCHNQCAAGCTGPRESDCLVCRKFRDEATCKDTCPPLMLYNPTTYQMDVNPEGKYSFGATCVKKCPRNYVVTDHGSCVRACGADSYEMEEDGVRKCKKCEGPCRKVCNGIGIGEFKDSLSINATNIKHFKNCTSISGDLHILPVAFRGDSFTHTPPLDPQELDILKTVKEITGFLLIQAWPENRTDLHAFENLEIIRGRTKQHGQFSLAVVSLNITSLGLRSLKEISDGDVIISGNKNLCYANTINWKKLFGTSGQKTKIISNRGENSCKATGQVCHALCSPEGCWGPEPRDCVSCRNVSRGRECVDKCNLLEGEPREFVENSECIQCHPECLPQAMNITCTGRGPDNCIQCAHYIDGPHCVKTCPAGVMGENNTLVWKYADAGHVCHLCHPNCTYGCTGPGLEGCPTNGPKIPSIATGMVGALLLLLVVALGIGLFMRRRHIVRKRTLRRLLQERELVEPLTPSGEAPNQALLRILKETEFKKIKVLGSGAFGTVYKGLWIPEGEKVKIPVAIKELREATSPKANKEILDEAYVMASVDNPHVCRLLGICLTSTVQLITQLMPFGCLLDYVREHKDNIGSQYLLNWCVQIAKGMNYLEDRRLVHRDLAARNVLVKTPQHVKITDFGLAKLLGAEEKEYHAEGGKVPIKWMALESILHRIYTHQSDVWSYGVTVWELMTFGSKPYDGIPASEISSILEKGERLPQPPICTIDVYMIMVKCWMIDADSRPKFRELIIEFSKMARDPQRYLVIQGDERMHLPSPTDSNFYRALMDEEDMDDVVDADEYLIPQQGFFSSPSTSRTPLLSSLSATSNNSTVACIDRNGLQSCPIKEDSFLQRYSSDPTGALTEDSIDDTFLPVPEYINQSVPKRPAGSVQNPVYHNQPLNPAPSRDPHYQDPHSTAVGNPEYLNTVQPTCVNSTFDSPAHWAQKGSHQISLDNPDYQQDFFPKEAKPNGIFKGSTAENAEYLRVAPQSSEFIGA
Chain of Platelet-derived growth factor receptor beta (P09619 whole entry): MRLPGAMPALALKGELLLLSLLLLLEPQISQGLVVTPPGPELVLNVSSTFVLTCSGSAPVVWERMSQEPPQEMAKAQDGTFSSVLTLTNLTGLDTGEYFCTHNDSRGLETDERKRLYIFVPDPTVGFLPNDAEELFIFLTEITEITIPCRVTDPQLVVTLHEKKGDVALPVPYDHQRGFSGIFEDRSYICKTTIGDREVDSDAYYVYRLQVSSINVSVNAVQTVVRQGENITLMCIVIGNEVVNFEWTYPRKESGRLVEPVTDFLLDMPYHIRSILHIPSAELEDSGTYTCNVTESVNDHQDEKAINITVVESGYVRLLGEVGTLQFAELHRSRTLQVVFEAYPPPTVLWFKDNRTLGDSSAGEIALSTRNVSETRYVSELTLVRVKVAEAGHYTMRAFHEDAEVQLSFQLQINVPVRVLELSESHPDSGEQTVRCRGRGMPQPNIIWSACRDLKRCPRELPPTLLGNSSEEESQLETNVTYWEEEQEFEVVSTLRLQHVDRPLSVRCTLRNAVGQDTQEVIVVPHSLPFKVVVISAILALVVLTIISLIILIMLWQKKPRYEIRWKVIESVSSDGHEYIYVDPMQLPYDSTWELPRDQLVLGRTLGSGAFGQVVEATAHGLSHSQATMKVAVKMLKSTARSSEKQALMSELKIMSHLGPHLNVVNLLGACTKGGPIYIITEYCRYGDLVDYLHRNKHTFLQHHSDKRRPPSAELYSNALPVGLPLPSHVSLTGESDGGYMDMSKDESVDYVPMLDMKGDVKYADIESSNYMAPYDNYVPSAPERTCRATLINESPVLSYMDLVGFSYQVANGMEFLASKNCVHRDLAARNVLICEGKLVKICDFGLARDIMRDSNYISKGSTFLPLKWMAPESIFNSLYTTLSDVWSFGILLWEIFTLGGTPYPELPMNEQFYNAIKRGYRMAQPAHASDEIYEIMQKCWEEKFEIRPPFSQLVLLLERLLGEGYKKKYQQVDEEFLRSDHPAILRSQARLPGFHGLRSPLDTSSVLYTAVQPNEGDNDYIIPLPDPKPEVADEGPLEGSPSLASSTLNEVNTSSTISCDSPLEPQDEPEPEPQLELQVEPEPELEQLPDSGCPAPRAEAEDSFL
Chain of Phosphatidylinositol 4,5-bisphosphate 3-kinase catalytic subunit alpha isoform (P42336 whole entry, canonical isoform): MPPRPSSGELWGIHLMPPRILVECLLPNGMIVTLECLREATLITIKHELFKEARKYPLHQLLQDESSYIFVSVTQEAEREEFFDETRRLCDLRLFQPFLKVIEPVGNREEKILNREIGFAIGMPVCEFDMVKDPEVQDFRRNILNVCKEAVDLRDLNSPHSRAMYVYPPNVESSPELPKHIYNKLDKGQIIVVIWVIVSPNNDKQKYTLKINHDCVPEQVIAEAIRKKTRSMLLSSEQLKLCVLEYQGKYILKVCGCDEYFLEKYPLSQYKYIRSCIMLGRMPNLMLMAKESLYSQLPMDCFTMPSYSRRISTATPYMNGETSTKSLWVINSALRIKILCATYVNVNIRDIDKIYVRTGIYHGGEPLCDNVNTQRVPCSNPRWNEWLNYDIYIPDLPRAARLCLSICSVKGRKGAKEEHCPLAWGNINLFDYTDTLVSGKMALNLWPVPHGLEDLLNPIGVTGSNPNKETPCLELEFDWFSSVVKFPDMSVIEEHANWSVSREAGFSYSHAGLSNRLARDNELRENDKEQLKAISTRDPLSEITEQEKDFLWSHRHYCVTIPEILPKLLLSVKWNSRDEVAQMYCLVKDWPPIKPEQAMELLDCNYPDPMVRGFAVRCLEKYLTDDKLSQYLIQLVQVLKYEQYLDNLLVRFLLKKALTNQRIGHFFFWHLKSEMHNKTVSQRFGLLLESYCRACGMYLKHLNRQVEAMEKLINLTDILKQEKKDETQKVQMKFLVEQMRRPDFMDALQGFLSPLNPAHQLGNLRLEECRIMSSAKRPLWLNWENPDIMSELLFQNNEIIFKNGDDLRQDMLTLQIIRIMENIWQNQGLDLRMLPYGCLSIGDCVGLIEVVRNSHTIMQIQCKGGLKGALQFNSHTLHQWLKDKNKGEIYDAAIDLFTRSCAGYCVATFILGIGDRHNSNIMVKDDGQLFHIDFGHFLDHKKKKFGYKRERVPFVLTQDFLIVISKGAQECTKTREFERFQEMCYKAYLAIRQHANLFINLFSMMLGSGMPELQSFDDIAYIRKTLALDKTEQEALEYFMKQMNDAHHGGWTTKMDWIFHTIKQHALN
Chain of RAF proto-oncogene serine/threonine-protein kinase (P04049 whole entry): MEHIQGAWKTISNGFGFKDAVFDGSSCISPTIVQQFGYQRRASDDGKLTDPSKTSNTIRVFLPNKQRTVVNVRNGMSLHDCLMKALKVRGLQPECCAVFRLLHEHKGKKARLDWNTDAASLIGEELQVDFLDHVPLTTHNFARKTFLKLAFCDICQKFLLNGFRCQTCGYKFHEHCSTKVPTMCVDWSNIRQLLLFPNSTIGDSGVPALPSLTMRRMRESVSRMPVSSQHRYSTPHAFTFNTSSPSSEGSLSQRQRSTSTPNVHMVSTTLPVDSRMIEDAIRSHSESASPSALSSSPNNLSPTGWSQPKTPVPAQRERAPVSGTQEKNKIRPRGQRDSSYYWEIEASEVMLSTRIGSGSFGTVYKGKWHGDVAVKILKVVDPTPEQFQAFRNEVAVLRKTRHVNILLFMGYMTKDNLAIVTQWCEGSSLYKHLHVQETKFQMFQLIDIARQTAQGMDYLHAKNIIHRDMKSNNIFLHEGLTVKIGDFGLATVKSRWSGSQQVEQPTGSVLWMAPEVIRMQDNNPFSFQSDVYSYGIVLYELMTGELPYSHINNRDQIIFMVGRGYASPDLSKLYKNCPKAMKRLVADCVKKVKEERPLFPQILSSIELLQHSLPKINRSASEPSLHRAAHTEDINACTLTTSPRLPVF
Chain of Serine/threonine-protein kinase B-raf (P15056 whole entry): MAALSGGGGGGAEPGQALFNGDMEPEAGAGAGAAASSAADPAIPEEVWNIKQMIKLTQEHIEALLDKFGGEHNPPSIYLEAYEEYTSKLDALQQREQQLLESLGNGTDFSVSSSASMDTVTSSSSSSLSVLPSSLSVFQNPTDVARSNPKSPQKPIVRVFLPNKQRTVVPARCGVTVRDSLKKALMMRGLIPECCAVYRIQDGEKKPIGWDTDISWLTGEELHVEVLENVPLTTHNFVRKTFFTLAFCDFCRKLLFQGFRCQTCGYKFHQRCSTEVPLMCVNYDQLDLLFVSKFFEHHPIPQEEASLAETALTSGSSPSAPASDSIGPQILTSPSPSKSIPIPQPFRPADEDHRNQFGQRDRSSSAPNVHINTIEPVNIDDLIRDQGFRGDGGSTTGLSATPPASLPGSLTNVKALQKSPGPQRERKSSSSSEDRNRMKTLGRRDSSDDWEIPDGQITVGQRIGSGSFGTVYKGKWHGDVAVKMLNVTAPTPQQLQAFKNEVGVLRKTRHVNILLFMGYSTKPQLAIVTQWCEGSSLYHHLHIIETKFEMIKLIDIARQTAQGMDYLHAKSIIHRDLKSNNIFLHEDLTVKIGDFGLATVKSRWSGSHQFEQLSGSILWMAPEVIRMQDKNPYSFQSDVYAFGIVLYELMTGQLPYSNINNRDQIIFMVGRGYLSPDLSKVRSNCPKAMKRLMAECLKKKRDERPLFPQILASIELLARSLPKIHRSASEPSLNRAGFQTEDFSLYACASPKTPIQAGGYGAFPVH

With CCN(CC)CCCNc1nc(-c2ccc(NC(=O)Nc3ccc(Cl)cc3)cc2)nc2ccsc12 the “fold change (FC)” value [1] was 2.5, the IC50 [2] was 1000 nM and the Activity [3] was “Dose-dependent effect”. It also gave an IC50 [4] of 130 nM, an IC50 [5] of 180 nM and an IC50 [6] greater than 10000 nM. It also gave an IC50 [7] of 6100 nM, an IC50 [8] of 5800 nM and an IC50 [9] of 81 nM. The IC50 [10] was greater than 10000 nM, the IC50 [11] was greater than 10000 nM and the IC50 [12] was greater than 10000 nM. The IC50 [13] was greater than 10000 nM, the IC50 [14] was greater than 10000 nM and the IC50 [15] was 230 nM. For the same molecule, the “fold change (FC)” value [16] was 3.5 and the IC50 [17] was 58 nM.
